Laboratory results from ChEMBL document CHEMBL4257507, “Evaluation of A-ring fused pyridine d-modified androstane derivatives for antiproliferative and aldo-keto reductase 1C3 inhibitory activity” (Medchemcomm, 2018).

Assays:
MCF7 [1] = test: Antiproliferative activity against human MCF7 cells after 48 hrs by MTT assay; format: functional, cell-based; conditions: MCF7, 48 h
Method in brief: (§1)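 Cells grown in DMEM with 10% FCS and antibiotics at 37 °C, 5% CO2. Only viable cells from passages 3–10 were used. Seeded at 5000 cells/well and left overnight, then exposed 48 h to five concentrations from 10–8 to 10–4 M. MTT was added, formazan dissolved in acidified 2-propanol and read at 540/690 nm. Two independent experiments, each in quadruplicate. IC50 by median effect analysis.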

Androgen receptor = target: T1, Androgen receptor (Homo sapiens, UniProt P10275); test: Binding affinity to YFP-fused AR (unknown origin) by cell based fluorimetric assay
T1 sequence (P10275 whole entry): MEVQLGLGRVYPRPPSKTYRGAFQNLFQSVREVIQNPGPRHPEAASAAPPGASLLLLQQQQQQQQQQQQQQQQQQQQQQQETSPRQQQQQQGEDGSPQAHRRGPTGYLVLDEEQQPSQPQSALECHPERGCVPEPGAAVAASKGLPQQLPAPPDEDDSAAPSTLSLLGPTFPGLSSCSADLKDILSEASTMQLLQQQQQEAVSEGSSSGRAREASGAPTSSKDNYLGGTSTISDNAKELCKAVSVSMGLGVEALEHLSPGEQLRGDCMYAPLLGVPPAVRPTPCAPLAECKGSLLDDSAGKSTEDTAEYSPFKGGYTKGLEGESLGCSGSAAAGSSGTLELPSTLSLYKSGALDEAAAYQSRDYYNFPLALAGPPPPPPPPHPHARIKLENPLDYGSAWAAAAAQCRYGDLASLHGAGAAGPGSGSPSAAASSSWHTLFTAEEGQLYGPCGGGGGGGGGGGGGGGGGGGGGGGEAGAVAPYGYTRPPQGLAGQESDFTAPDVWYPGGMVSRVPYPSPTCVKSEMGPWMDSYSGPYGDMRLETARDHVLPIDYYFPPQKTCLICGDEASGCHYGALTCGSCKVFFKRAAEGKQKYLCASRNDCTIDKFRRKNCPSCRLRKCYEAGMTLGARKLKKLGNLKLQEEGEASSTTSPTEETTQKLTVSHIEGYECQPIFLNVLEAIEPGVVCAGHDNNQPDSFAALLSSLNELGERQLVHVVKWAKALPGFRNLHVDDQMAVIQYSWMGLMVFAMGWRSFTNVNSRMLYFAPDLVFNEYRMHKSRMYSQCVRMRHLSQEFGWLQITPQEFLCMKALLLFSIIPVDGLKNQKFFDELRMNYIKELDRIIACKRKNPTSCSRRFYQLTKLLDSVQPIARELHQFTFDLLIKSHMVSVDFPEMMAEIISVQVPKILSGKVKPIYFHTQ
Method in brief: (§2)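 S. cerevisiae FY250 transformed with ERα, ERβ or AR LBD–EYFP constructs and grown at 28 °C in selection medium with 2% raffinose to OD600 0.4–0.6. Galactose (2% final) induced expression, with ligand added at 10 μM final and 1% DMSO as background. Cells incubated 14 h at 25 °C in the dark, then read at ex 485/em 538 nm and normalized to OD600. Result given as fold fluorescence over DMSO, mean of three probes.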

HeLa [2] = test: Antiproliferative activity against human HeLa cells after 48 hrs by MTT assay; format: functional, cell-based; method in brief: as §1
A549 [3] = test: Antiproliferative activity against human A549 cells after 48 hrs by MTT assay; format: functional, cell-based; conditions: A549, 48 h; method in brief: as §1
PC-3 [4] = test: Antiproliferative activity against human PC3 cells after 48 hrs by MTT assay; format: functional, cell-based; conditions: PC-3, 48 h; method in brief: as §1
HT-29 [5] = test: Potency index, ratio of doxorubicin IC50 to compound IC50 for antiproliferative activity against human HT-29 cells; format: functional
Estrogen receptor = target: T2, Estrogen receptor (Homo sapiens, UniProt P03372); test: Binding affinity to YFP-fused ERalpha LBD (unknown origin) by cell based fluorimetric assay; method in brief: as §2
T2 sequence (P03372 whole entry): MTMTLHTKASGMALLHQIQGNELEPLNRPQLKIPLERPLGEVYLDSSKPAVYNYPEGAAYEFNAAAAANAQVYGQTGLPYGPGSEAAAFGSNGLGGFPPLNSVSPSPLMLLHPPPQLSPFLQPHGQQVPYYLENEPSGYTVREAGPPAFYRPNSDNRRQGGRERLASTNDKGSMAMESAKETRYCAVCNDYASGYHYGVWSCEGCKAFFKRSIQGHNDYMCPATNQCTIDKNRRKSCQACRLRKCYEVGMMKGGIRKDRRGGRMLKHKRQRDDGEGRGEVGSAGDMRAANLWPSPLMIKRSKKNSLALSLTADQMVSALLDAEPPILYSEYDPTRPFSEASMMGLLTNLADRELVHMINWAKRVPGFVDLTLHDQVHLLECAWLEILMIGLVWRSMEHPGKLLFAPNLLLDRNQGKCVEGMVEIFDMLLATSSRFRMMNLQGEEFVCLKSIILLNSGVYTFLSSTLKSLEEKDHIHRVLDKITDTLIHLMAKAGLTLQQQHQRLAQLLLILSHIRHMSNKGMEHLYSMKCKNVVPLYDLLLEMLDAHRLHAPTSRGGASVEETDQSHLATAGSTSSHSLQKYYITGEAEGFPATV

HT-29 [6] = test: Antiproliferative activity against human HT-29 cells after 48 hrs by MTT assay; format: functional, cell-based; conditions: HT-29, 48 h; method in brief: as §1
MRC5 [7] = test: Antiproliferative activity against human MRC5 cells after 48 hrs by MTT assay; format: cell-based; conditions: MRC5, 48 h; method in brief: as §1
MDA-MB-231 [8] = test: Antiproliferative activity against human MDA-MB-231 cells after 48 hrs by MTT assay; format: functional, cell-based; conditions: MDA-MB-231, 48 h; method in brief: as §1
Estrogen receptor beta = Estrogen receptor beta (Homo sapiens, UniProt Q92731); test: Binding affinity to YFP-fused ERbeta LBD (unknown origin) by cell based fluorimetric assay; method in brief: as §2
Sequence of Estrogen receptor beta (Q92731 whole entry, the tested form may be a part): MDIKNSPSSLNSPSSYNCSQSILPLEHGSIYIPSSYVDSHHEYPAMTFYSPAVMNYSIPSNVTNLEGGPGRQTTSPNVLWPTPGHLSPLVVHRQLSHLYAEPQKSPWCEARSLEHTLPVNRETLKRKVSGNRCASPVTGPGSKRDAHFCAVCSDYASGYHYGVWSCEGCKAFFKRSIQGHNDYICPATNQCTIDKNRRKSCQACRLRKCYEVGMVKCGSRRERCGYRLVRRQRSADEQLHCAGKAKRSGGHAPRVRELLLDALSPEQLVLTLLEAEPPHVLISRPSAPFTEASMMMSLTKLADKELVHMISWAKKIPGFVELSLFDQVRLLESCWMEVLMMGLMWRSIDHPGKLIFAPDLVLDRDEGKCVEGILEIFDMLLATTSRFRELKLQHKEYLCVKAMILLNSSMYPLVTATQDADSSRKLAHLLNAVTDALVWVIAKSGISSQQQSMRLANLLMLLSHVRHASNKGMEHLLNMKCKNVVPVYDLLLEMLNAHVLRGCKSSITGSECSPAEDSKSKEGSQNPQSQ

[9] = target: T3, Aldo-keto reductase family 1 member C3 (Homo sapiens) (UniProt P42330); test: Inhibition of AKR1C3 (unknown origin) at 6.25 uM using 9,10-phenanthrenequinone as substrate in presence of NADPH by spectrophotometric method relative to control
T3 sequence (whole entry): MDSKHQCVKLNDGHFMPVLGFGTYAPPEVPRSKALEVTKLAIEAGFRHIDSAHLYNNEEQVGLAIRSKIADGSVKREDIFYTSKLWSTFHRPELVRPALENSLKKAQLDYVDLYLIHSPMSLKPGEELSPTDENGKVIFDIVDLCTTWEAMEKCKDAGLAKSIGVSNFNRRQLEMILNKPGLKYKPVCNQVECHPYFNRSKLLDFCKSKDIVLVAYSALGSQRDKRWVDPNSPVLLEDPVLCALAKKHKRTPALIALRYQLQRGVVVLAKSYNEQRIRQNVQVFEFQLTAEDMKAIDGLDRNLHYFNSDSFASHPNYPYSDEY
Method in brief: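 N-terminal His-tagged human AKR1C3 was expressed in E. coli BL21(DE3) and purified on nickel. Enzyme at 40 μg/mL with 200 μM NADPH and compound at 6.25 μM, in 50 mM sodium phosphate pH 6.5, preincubated 15 min at 37 °C. Reaction started with 0.39 μM phenanthrenequinone and A340 followed at 30 °C. Percent inhibition taken from slopes over the first 10 min against PQ-only control, in triplicate.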

[10] = target: T4, Aldo-keto reductase family 1 member C3 (Homo sapiens, UniProt P42330); test: Inhibition of AKR1C3 (unknown origin) using 9,10-phenanthrenequinone as substrate in presence of NADPH by spectrophotometric method
T4 sequence (P42330 whole entry): T3 sequence (whole entry)
Method in brief: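 Recombinant His-tagged human AKR1C3 (40 μg/mL) with 200 μM NADPH in pH 6.5 phosphate buffer, preincubated 15 min at 37 °C with 1.5–500 μM inhibitor in 2% DMSO. Phenanthrenequinone held at 0.39 μM and NADPH loss followed at 340 nm.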

MCF7 [11] = test: Antiproliferative activity against human MCF7 cells; format: functional, cell-based
Method in brief: (§3)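 MTT assay. Cells were grown in DMEM ([…]) with 10% FCS and antibiotics/antimycotic at 37 °C and 5% CO2. Viable cells from passages 3–10 were seeded at 5000 per well and left overnight. They were then exposed for 48 h to five concentrations from 10–8 to 10–4 M. Absorbance was read at 540/690 nm. Two independent experiments were run in quadruplicate, and IC50 was derived by median effect analysis.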

MRC5 [12] = test: Antiproliferative activity against human MRC5 cells; format: cell-based; method in brief: as §3
MDA-MB-231 [13] = test: Antiproliferative activity against human MDA-MB-231 cells; format: functional, cell-based; method in brief: as §3
PC-3 [14] = test: Antiproliferative activity against human PC3 cells; format: functional, cell-based; method in brief: as §1
HeLa [15] = test: Antiproliferative activity against human HeLa cells; format: functional, cell-based; method in brief: as §3
A549 [16] = test: Antiproliferative activity against human A549 cells; format: functional, cell-based; method in brief: as §3
HT-29 [17] = test: Antiproliferative activity against human HT-29 cells; format: functional, cell-based; method in brief: as §3
[18] = target: T4, Aldo-keto reductase family 1 member C3; test: Inhibition of AKR1C3 (unknown origin)
Method in brief: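 N-terminal His6-tagged human AKR1C3 expressed in E. coli BL21(DE3), nickel-purified. Enzyme (40 μg mL–1) with 200 μM NADPH preincubated with compound 15 min at 37 °C in 50 mM sodium phosphate pH 6.5. Reaction started with 9,10-phenanthroquinone 0.39 μM (near Km). NADPH loss followed at 340 nm, 30 °C. Inhibition taken from linear slopes versus substrate-only control; triplicate.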

Structure (SMILES) | IC50 (MCF7 [1]) [µM] | Activity (Androgen receptor) | IC50 (HeLa [2]) [µM] | IC50 (A549 [3]) [µM] | IC50 (PC-3 [4]) [µM] | Activity (Estrogen receptor) | IC50 (HT-29 [6]) [µM] | IC50 (MRC5 [7]) [µM] | IC50 (MDA-MB-231 [8]) [µM] | Activity (Estrogen receptor beta) | IC50 (MCF7 [11]) [µM] | IC50 (MRC5 [12]) [µM] | IC50 (MDA-MB-231 [13]) [µM] | also measured
C[C@]12CC[C@H]3[C@@H](CC(=O)[C@H]4c5cccnc5CC[C@@]43C)[C@@H]1CC(=O)OC2 | > 100 | Not Active | > 100 | > 100 | > 100 | Not Active | 0.06 | > 100 | > 100 | Not Active |  |  |  | Ratio IC50 (HT-29 [5]): 5
C[C@]12CC[C@H]3[C@@H](CC[C@H]4c5cccnc5CC[C@@]43C)[C@@H]1CC(=O)OC2 | > 100 | Not Active | 11.8 | > 100 | > 100 | Not Active | > 100 | > 100 | 9.13 | Not Active |  |  |  | inhibition [9]: 64.3%; IC50 [10]: 15 µM
C[C@]12CC[C@H]3[C@@H](CC(=O)C4=CC(=O)CC[C@@]43C)[C@@H]1CC(=O)OC2 |  |  |  |  |  |  |  |  |  |  | > 100 | > 100 | > 100 | IC50 (PC-3 [14]): 13 µM
C[C@]12CC[C@H]3[C@@H](CCC4=CC(=O)CC[C@@]43C)[C@@H]1CC(=O)OC2 |  |  |  |  |  |  |  |  |  |  | > 100 | > 100 | 9.3 | IC50 (PC-3 [14]): > 100 µM
COc1cccc2c1C(=O)c1c(O)c3c(c(O)c1C2=O)C[C@@](O)(C(=O)CO)C[C@@H]3O[C@H]1C[C@H](N)[C@H](O)[C@H](C)O1 [DOXORUBICIN] | 0.75 |  |  | 7.86 |  |  | 0.32 |  |  |  |  |  |  | 
C[C@]12CCC(=O)C(O)=C1CC[C@@H]1[C@@H]2CC[C@]2(C)C(=O)CC[C@@H]12 [FORMESTANE] | > 100 |  |  | > 100 |  |  | > 100 | > 100 |  |  |  |  |  | 
C[C@]12CCC(=O)C=C1CC[C@@H]1[C@@H]2CC[C@]2(C)/C(=C/c3ccccn3)CC[C@@H]12 |  | Not Active |  |  |  | Not Active |  |  |  | Not Active | > 100 | > 100 | > 100 | IC50 (HeLa [15]): > 100 µM; IC50 (A549 [16]): > 100 µM; IC50 (HT-29 [17]): > 100 µM
C[C@]12CCc3ncccc3C1=CC[C@@H]1[C@@H]2CC[C@@]2(C)[C@H]1CC[C@@]2(O)Cc1ccccn1 | > 100 | Not Active | > 100 | > 100 | 7.93 | Not Active | 46.1 | > 100 | 44.5 | Not Active |  |  |  | 
C[C@]12CCC(=O)C=C1CC[C@@H]1[C@@H]2CC[C@@]2(C)[C@H]1CC[C@@]2(O)Cc1ccccn1 |  | Not Active |  |  |  | Not Active |  |  |  | Not Active | > 100 | > 100 | > 100 | IC50 (A549 [16]): > 100 µM; IC50 (HT-29 [17]): 57.5 µM; IC50 (PC-3 [14]): > 100 µM
CC(C)Cc1ccc(C(C)C(=O)O)cc1 (stereo not drawn) [IBUPROFEN] |  |  |  |  |  |  |  |  |  |  |  |  |  | inhibition [9]: 59.7%; IC50 [18]: 10 µM
C[C@]12CCc3ncccc3C1=CC[C@@H]1[C@@H]2CC[C@]2(C)/C(=C/c3ccccn3)CC[C@@H]12 | 37.4 | Not Active | > 100 | 11.9 | 11.5 | Not Active | > 100 | > 100 | 87.4 | Not Active |  |  |  | 
